In brackets after ≈: the same amount, converted by molar mass.
How the values were obtained:
[1] = Toxicity in Balb/C mouse assessed as drug tolerability at 50 mg/kg, po by LC/MS/MS analysis; assay type: organism-based; conditions: in vivo
[2] = Volume of distribution at steady state in Balb/C mouse plasma at 50 mg/kg, po or 0.1 mg/kg, iv by LC/MS/MS analysis; assay type: ADME, organism-based; conditions: in vivo
Procedure, shortened: (§1)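 Female Balb/c mice dosed i.v. 0.1 mg/kg as part of a five-compound cassette, and p.o. 50 mg/kg, without ABT. PK parameters came from concentration–time profiles. Brain-to-plasma ratio was taken at 1 h.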

[3] = test system: Trypanosoma cruzi; test: Antitrypanosomal activity against acute-stage Trypanosoma cruzi CL Brener infected in BALB/c mouse assessed as reduction in parasite burden at 50 mg/kg, po bid administered for 5 days by bioluminescence imaging based analysis relative to control; assay type: functional; design: scale not given: the % may be the effect or the level left; conditions: time 5 day
[4] = Intrinsic clearance in human liver microsomes at 1 uM incubated for 15 to 30 mins by LC/MS/MS analysis; assay type: ADME, Microsome; conditions: time 15-30 min
[5] = Kinetic solubility of compound in aqueous buffer at pH 6.8 incubated for 16 to 24 hrs by HPLC analysis; assay type: physicochemical; conditions: time 16-24 hrs, read-out: Kinetic_solubility
[6] = Ratio of drug level in Balb/C mouse brain to plasma at 50 mg/kg, po or 0.1 mg/kg, iv measured after 1 hr by LC/MS/MS analysis; assay type: ADME, organism-based; procedure, shortened: as §1
[7] = Volume of distribution at steady state in Balb/C mouse plasma at 12.5 mg/kg, po or 2 mg/kg, iv in presence of ABT by LC/MS/MS analysis; assay type: ADME, organism-based; conditions: in vivo
Procedure, shortened: (§2)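 Female Balb/c mice (n = 3 per route) dosed i.v. 2 mg/kg and p.o. 12.5 mg/kg. 1-Aminobenzotriazole, a CYP450 inhibitor, was given p.o. at 50 mg/kg 2 h before each dose. Parameters were derived from blood concentration–time profiles.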

[8] = AUC (0 to last) in Balb/C mouse at 50 mg/kg, po or 0.1 mg/kg, iv by LC/MS/MS analysis; assay type: ADME, organism-based; design: dose 50 mg/kg, route po; conditions: in vivo; procedure, shortened: as §1
[9] = Toxicity in Balb/C mouse assessed as drug tolerability at 12.5 mg/kg, po by LC/MS/MS analysis; assay type: organism-based; conditions: in vivo
[10] = Toxicity in BALB/c mouse infected with acute Trypanosoma cruzi CL Brener assessed as adverse effects at 50 mg/kg, po bid; assay type: organism-based; conditions: in vivo
[11] = AUC (0 to last) in Balb/C mouse at 12.5 mg/kg, po or 2 mg/kg, iv in presence of ABT by LC/MS/MS analysis; assay type: ADME, organism-based; design: dose 12.5 mg/kg, route po; conditions: in vivo; procedure, shortened: as §2
[12] = Half life in Balb/C mouse at 50 mg/kg, po by LC/MS/MS analysis; assay type: ADME, organism-based; conditions: in vivo
Procedure, shortened: (§3)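 Female Balb/c mice received a single i.v. dose of 1 mg/kg and a single oral dose of 50 mg/kg. PK parameters came from blood concentration–time profiles. Brain-to-plasma ratio was taken at 0.5 h.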

[13] = Toxicity in Balb/C mouse assessed as drug tolerability at 50 mg/kg, po bid measured after 5 days by LC/MS/MS analysis; assay type: organism-based; conditions: in vivo, 120 h, time 5 day
Procedure, shortened: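 Healthy female mice, one per group, were dosed orally twice daily for 5 days at 10, 50 or 100 mg/kg, with vehicle controls (0.5% HPMC/0.5% benzyl alcohol/0.4% Tween 80 in water). Readouts were mortality, clinical signs, body weight, food consumption and gross pathology.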

[14] = Half life in Balb/C mouse plasma at 12.5 mg/kg, po in presence of ABT by LC/MS/MS analysis; assay type: ADME, organism-based; procedure, shortened: as §2
[15] = Cmax in Balb/C mouse at 50 mg/kg, po or 0.1 mg/kg, iv by LC/MS/MS analysis; assay type: ADME, organism-based; design: dose 50 mg/kg, route po; conditions: in vivo; procedure, shortened: as §1
[16] = Oral bioavailability in Balb/C mouse at 12.5 mg/kg in presence of ABT by LC/MS/MS analysis; assay type: ADME, organism-based; conditions: in vivo; procedure, shortened: as §2
[17] = Cmax in Balb/C mouse at 12.5 mg/kg, po or 2 mg/kg, iv in presence of ABT by LC/MS/MS analysis; assay type: ADME, organism-based; design: dose 12.5 mg/kg, route po; conditions: in vivo; procedure, shortened: as §2
[18] = Plasma protein binding in mouse at 2 uM incubated for 6 hrs by LC/MS/MS analysis; assay type: ADME
[19] = test system: Trypanosoma cruzi; test: Antitrypanosomal activity against intracellular Trypanosoma cruzi infected in human U2OS cells assessed as parasite growth inhibition incubated for 72 hrs by confocal microscopy; assay type: functional, organism-based; conditions: Trypanosoma cruzi, U2OS, 72 h
[20] = Selectivity index, ratio of IC50 for human U2OS cells to IC50 for intracellular Trypanosoma cruzi infected in human U2OS cells; assay type: toxicity, cell-based
Procedure, shortened: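 Host U2OS cell counts and intracellular parasite infection ratio were read from the same 72 h DRAQ5-stained confocal imaging assay. CC50 and EC50 came from 4-parameter logistic fits, and the selectivity index is their ratio.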

[21] = Half life in Balb/C mouse plasma at 2 mg/kg, iv in presence of ABT by LC/MS/MS analysis; assay type: ADME, organism-based; procedure, shortened: as §2
[22] = Oral bioavailability in Balb/C mouse plasma at 50 mg/kg by LC/MS/MS analysis; assay type: ADME, organism-based; conditions: in vivo
[23] = Intrinsic clearance in mouse liver microsomes at 1 uM incubated for 15 to 30 mins by LC/MS/MS analysis; assay type: ADME, Microsome; conditions: time 15-30 min
[24] = Permeability of compound incubated for 3 hrs by PAMPA assay; assay type: ADME; conditions: read-out: permeability
[25] = AUC (0 to last) in Balb/C mouse at 50 mg/kg, po or 1 mg/kg, iv by LC/MS/MS analysis; assay type: ADME, organism-based; design: dose 50 mg/kg, route po; conditions: in vivo; procedure, shortened: as §3
[26] = Toxicity in Balb/C mouse assessed as adverse reactions at 50 mg/kg, po by LC/MS/MS analysis; assay type: organism-based; conditions: in vivo
[27] = Cmax in Balb/C mouse at 50 mg/kg, po or 1 mg/kg, iv by LC/MS/MS analysis; assay type: ADME, organism-based; design: dose 50 mg/kg, route po; conditions: in vivo; procedure, shortened: as §3
[28] = Ratio of drug level in Balb/C mouse brain to plasma at 50 mg/kg, po or 1 mg/kg, iv measured after 0.5 hrs by LC/MS/MS analysis; assay type: ADME, organism-based; procedure, shortened: as §3
[29] = Volume of distribution at steady state in Balb/C mouse plasma at 50 mg/kg, po or 1 mg/kg, iv by LC/MS/MS analysis; assay type: ADME, organism-based; conditions: in vivo; procedure, shortened: as §3
[30] = Half life in Balb/C mouse at 1 mg/kg, iv by LC/MS/MS analysis; assay type: ADME, organism-based; conditions: in vivo; procedure, shortened: as §3

c1ccc(-c2nc(N3CCC(c4ccccn4)C3)c3ccccc3n2)nc1 (racemic)
Activity [1]: Non-Toxic | Vdss [2]: 0.77 L/kg | Activity [3]: 89.9% | CLint [4]: 73 µL/min/mg | solubility kinetic [5]: 0.083 mg/mL (≈ 235 µM) | BPR [6]: 1.66 | Vdss [7]: 0.94 L/kg | AUC(0-t) [8]: 9.61 µg·h/mL | Activity [9]: Toxic | Activity [10]: Non-Toxic | AUC(0-t) [11]: 26.9 µg·h/mL | half-life [12]: 7.2 h | Activity [13]: Non-Toxic | half-life [14]: 3.3 h | Cmax [15]: 3.36 µg/mL | F [16]: 67% | Cmax [17]: 4.243 µg/mL | PPB [18]: 99.9% | IC50 [19]: 0.79 µM | Selectivity Index [20]: 9.1 | half-life [21]: 1 h | F [22]: 50% | intrinsic clearance (CLint) [23]: 258 µL/min/mg | Papp at 3 h [24]: 319 nm/s

CC(C)(Nc1nc(-c2ccccn2)nc2ccccc12)c1ccccn1
Activity [1]: Non-Toxic | AUC(0-t) [25]: 59.9 µg·h/mL | Activity [26]: Non-Toxic | solubility kinetic [5]: 0.083 mg/mL (≈ 243 µM) | Cmax [27]: 6.24 µg/mL | Activity [13]: Toxic | PPB [18]: 94.2% | IC50 [19]: 1 µM | selectivity ratio ([20]; U2OS cells, read-out: Selectivity Index): 25 | BPR [28]: 1.6 | Vdss [29]: 0.909 L/kg | half-life [30]: 1.13 h | F [22]: > 100% | Papp at 3 h [24]: 258 nm/s
